Assay results reported in ChEMBL document CHEMBL1134284, “The biological effects of structural variation at the meta position of the aromatic rings and at the end of the alkenyl chain in the alkenyldiarylmethane series of non-nucleoside reverse transcriptase inhibitors” (J Med Chem, 2001).

What was measured:
[1] = Ratio of CC50/EC50 was determined; type: cell-based; conditions: human, CEM-SS cells; read-out: TI
Outline: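 HIV-1 RF–infected CEM-SS cells (RPMI 1640, 10% heat-inactivated FBS, 2 mM glutamine, penicillin/streptomycin), plus mock-infected CEM-SS in parallel. Cell killing and viability were read by MTS/phenazine ethosulfate reduction at 490 nm 6 days after infection. […] Index = CC50 ÷ EC50. Triplicate tests.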

[2] = test system: Human immunodeficiency virus type 1 (RF/HAT ISOLATE); assay: Inhibitory concentration for cytopathicity of HIV-1RF in CEM-SS cells; type: functional, organism-based; conditions: Human immunodeficiency virus 1, RF
Outline: (§1)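 CEM-SS cells kept in RPMI 1640 with 10% heat-inactivated FBS, 2 mM glutamine, penicillin/streptomycin. Microtiter assay with cytopathic HIV-1 RF, or mock infection for toxicity. Viability read by MTS/phenazine ethosulfate reduction (absorbance 490 nm) 6 days after infection. […] Triplicate.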

[3] = molecular target: Human immunodeficiency virus type 1 reverse transcriptase (Human immunodeficiency virus 1, UniProt Q72547); assay: Inhibitory activity against HIV-1 Reverse Transcriptase with rCdG as the template primer
Outline: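 Cell-free assay with purified recombinant HIV-1 RT (p66/p51 dimer). Activity measured as [32P]GTP incorporation into the poly(rC)/oligo(dG) homopolymer template/primer. IC50 is reported as inhibition of enzyme activity.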

CEM-SS [4] = assay: Concentration required for cytotoxicity against mock infected CEM-SS cells; type: functional; conditions: Homo sapiens; outline: as §1
CEM-SS [5] = assay: Inhibitory concentration for cytopathicity of HIV-1RF in CEM-SS cells; Not active; type: functional, cell-based, Homo sapiens; outline: as §1

Work on `COC(=O)c1cc(C(=CCCNC(=O)OCC(C)C)c2cc(C)c(OC)c(C(=O)OC)c2)cc(C)c1OC` yielded a selectivity ratio [1] of 6.73, an EC50 [2] of 0.76 µM and an IC50 [3] of 2.95 µM. It also gave a CC50 (CEM-SS [4]) of 5.13 µM.

For `COC(=O)c1cc(C(=CCCCC(=O)N2CCCCC2)c2cc(Cl)c(OC)c(C(=O)OC)c2)cc(Cl)c1OC`, the IC50 [3] was > 100 µM, the EC50 (CEM-SS [5]) was “Not Active” and the CC50 (CEM-SS [4]) was 3.59 µM.

For `COC(=O)NCCC=C(c1cc(Cl)c(OC)c(C(=O)OC)c1)c1cc(Cl)c(OC)c(C(=O)OC)c1`, the selectivity ratio [1] was 10.2, the EC50 [2] was 1.22 µM and the IC50 [3] was 4.43 µM. It also gave a CC50 (CEM-SS [4]) of 12.4 µM.

For `COC(=O)c1cc(C(=CCCCC(=O)OC(C)C)c2cc(Cl)c(OC)c(C(=O)OC)c2)cc(Cl)c1OC`, the selectivity ratio [1] was 42.9, the EC50 [2] was 0.84 µM and the IC50 [3] was > 100 µM. It also gave a CC50 (CEM-SS [4]) of 36.1 µM.

Work on `CCOC(=O)NCCC=C(c1cc(C)c(OC)c(C(=O)OC)c1)c1cc(C)c(OC)c(C(=O)OC)c1` yielded a selectivity ratio [1] of 5.34, an EC50 [2] of 0.67 µM and an IC50 [3] of 0.016 µM. The CC50 (CEM-SS [4]) was 3.59 µM.

In the case of `COC(=O)c1cc(C(=CCCCS(C)(=O)=O)c2cc(Cl)c(OC)c(C(=O)OC)c2)cc(Cl)c1OC`, the EC50 (CEM-SS [5]) is reported as “Not Active” and the CC50 (CEM-SS [4]) is reported as 14.9 µM.

For `COC(=O)c1cc(C(=CCCNC(=O)OCC(C)C)c2cc(Cl)c(OC)c(C(=O)OC)c2)cc(Cl)c1OC`, the IC50 [3] was 65.4 µM, the EC50 (CEM-SS [5]) was “Not Active” and the CC50 (CEM-SS [4]) was 17.2 µM.

Compound `COC(=O)CCCC=C(c1cc(F)c(OC)c(C(=O)OC)c1)c1cc(F)c(OC)c(C(=O)OC)c1` has a selectivity ratio [1] of 36, an EC50 [2] of 1.9 µM and a CC50 (CEM-SS [4]) of 68.3 µM.

For `COC(=O)c1cc(C(=CCCCC(=O)SC)c2cc(Cl)c(OC)c(C(=O)OC)c2)cc(Cl)c1OC`, the selectivity ratio [1] was 5.15, the EC50 [2] was 2.42 µM and the CC50 (CEM-SS [4]) was 12.5 µM.

Work on `COC(=O)c1cc(C(=CCCCC(=O)N2CCCCC2)c2cc(C)c(OC)c(C(=O)OC)c2)cc(C)c1OC` yielded a selectivity ratio [1] of 2.74, an EC50 [2] of 5.37 µM and an IC50 [3] of 7.12 µM. It also gave a CC50 (CEM-SS [4]) of 14.7 µM.

For `CCCCCC=C(c1cc(I)c(OC)c(C(=O)OC)c1)c1cc(I)c(OC)c(C(=O)OC)c1`, the CC50 (CEM-SS [4]) was > 316 µM.

In the case of `CCCOC(=O)CCCC=C(c1cc(Br)c(OC)c(C(=O)OC)c1)c1cc(Br)c(OC)c(C(=O)OC)c1`, the selectivity ratio [1] is reported as > 17.5, the EC50 [2] is reported as 1.14 µM and the IC50 [3] is reported as 9.15 µM. For the same compound, the CC50 (CEM-SS [4]) was > 20 µM.

For `COC(=O)c1cc(C(=CCCCC(=O)OC(C)C)c2cc(Br)c(OC)c(C(=O)OC)c2)cc(Br)c1OC`, the selectivity ratio [1] was 3.79, the EC50 [2] was 4.33 µM and the IC50 [3] was 70.8 µM. It also gave a CC50 (CEM-SS [4]) of 16.4 µM.

With `COC(=O)c1cc(C(=CCCCC(=O)OC(C)C)c2cc(C)c(OC)c(C(=O)OC)c2)cc(C)c1OC` the IC50 [3] was 60.4 µM, the EC50 (CEM-SS [5]) was “Not Active” and the CC50 (CEM-SS [4]) was 4.32 µM.

For `C#CCCCC=C(c1cc(Br)c(OC)c(C(=O)OC)c1)c1cc(Br)c(OC)c(C(=O)OC)c1`, the selectivity ratio [1] was > 43, the EC50 [2] was 4.7 µM and the IC50 [3] was 6 µM. For the same compound, the CC50 (CEM-SS [4]) was > 200 µM.

Work on `CCCOC(=O)CCCC=C(c1cc(Cl)c(OC)c(C(=O)OC)c1)c1cc(Cl)c(OC)c(C(=O)OC)c1` yielded a selectivity ratio [1] of 10.8, an EC50 [2] of 1.29 µM and an IC50 [3] of 8.3 µM. It also gave a CC50 (CEM-SS [4]) of 13.9 µM.

With `CCOC(=O)NCCC=C(c1cc(Cl)c(OC)c(C(=O)OC)c1)c1cc(Cl)c(OC)c(C(=O)OC)c1` the selectivity ratio [1] was 17.2, the EC50 [2] was 0.71 µM and the IC50 [3] was 1.93 µM. It also gave a CC50 (CEM-SS [4]) of 12.2 µM.

`CCCCCC=C(c1cc(C)c(OC)c(C(=O)OC)c1)c1cc(C)c(OC)c(C(=O)OC)c1` showed a selectivity ratio [1] of 2.5, an EC50 [2] of 6.8 µM and an IC50 [3] of 1 µM. It also gave a CC50 (CEM-SS [4]) of 17.2 µM.

In the case of `COC(=O)c1cc(C(=CCCCC(OC)OC)c2cc(Cl)c(OC)c(C(=O)OC)c2)cc(Cl)c1OC`, the IC50 [3] is reported as > 100 µM and the CC50 (CEM-SS [4]) is reported as 18.1 µM.

With `CCSC(=O)CCCC=C(c1cc(Cl)c(OC)c(C(=O)OC)c1)c1cc(Cl)c(OC)c(C(=O)OC)c1` the selectivity ratio [1] was 3.2, the EC50 [2] was 3.95 µM and the CC50 (CEM-SS [4]) was 12.6 µM.

With `COC(=O)c1cc(C(=CCCNC(C)=O)c2cc(Cl)c(OC)c(C(=O)OC)c2)cc(Cl)c1OC` the IC50 [3] was > 100 µM, the EC50 (CEM-SS [5]) was “Not Active” and the CC50 (CEM-SS [4]) was 19.1 µM.

With `COC(=O)CCCC=C(c1cc(C)c(OC)c(C(=O)OC)c1)c1cc(C)c(OC)c(C(=O)OC)c1` the selectivity ratio [1] was 24, the EC50 [2] was 0.25 µM and the IC50 [3] was < 1 µM. The CC50 (CEM-SS [4]) was 6 µM.

Compound `CCCCCC=C(c1ccc(OC)c(C(=O)OC)c1)c1ccc(OC)c(C(=O)OC)c1` has a CC50 (CEM-SS [4]) of 14 µM.
